# Test results reported in the RNAGym collection of RNA variant scans (doi:10.1038/nmeth.2970).
# B1: GFP aptamer (parent)
# chain: GCUUCUGGACUGCGAUGGGAGCACGAAACGUCGUGGCGCAAUUGGGUGGGGAAAGUCCUUAAAAGAGGGCCACCACAGAAGC
# Variants of: B1
# Experiment: HiTS-RAP
# Details: with EGFP
# Method in brief: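 Aptamer templates containing a T7 promoter and ter site were sequenced on an Illumina GAIIx flowcell, transcribed in situ with T7 RNA polymerase and halted with GST-Tus for 30 minutes at 37°C. Clusters were imaged after 30 minutes at room temperature with EGFP-mOrange at 0.04 nM to 625 nM in fivefold steps. Kd was obtained from per-lane weighted Hill fits to decay-corrected, sequencing-normalised, per-sequence mean intensities, geometrically averaged over lanes. Three lanes entered that average, and non-rising sequences were given 125 nM.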
row,Variant,Kd
1,C10U A27G,3.1 nM
2,G14A C32U,15.4 nM
3,U31C A75G,14 nM
4,A28G U47C,1.08 nM
5,C37U C73U,24 nM
6,U47G,5.28 nM
7,U47A,8.14 nM
8,U47C,8.1 nM
9,C10U U34C,4.37 nM
10,A77G,4.77 nM
11,A77C,15.3 nM
12,C22G,29.1 nM
13,U4A,4.17 nM
14,G25A A26G,6.06 nM
15,C32U C74U,11.9 nM
16,G35U,≥ 125 nM
17,G35A,≥ 125 nM
18,A23G,5.87 nM
19,A80C,12.1 nM
20,G25A U43C,2.24 nM
21,C70A,79.2 nM
22,C70U,7.23 nM
23,U31G,3.99 nM

row,Variant,Kd
1,C13U C74U,17.4 nM
2,U34C A77G,18 nM
3,C29U U31C,2.86 nM
4,A28G A77G,2.55 nM
5,C22U A27G,9.49 nM
6,A20G A79G,37.9 nM
7,U47C C58U,2.94 nM
8,G14U,4.92 nM
9,A27G C71U,17.8 nM
10,A40G C73U,4.47 nM
11,U42C A77G,13.7 nM
12,C10U G33A,29.6 nM
13,G33A C73U,8.48 nM
14,G50A,68 nM
15,G25C,7 nM
16,G25U,3.87 nM
17,G25A,5 nM
18,U31C A40G,4.07 nM
19,A20G A41G,19.6 nM
20,C32U,4.26 nM
21,C32G,4.95 nM
22,A27G C32U,3.03 nM
23,C32U A79G,5.26 nM

row,Variant,Kd
1,A27G G68A,17.3 nM
2,A27G G30A,2.45 nM
3,A61U,4.9 nM
4,A15G,4.76 nM
5,A15C,66.2 nM
6,G49U,11.1 nM
7,G18C,≥ 125 nM
8,G18A,≥ 125 nM
9,C10A,3.61 nM
10,C10U,4.3 nM
11,C10G,4.07 nM
12,G21C,5.13 nM
13,G21U,6 nM
14,C13U A28G,3.77 nM
15,C32U U43C,2.27 nM
16,U16G,2.69 nM
17,U16C,6.81 nM
18,U16A,5.38 nM
19,C10U U47C,1.58 nM
20,A79G,4.31 nM
21,A79C,18.6 nM
22,C13U U43C,8.72 nM
23,U11C,24.2 nM

row,Variant,Kd
1,U11A,4.13 nM
2,U11G,3.81 nM
3,C13U U42C,3.54 nM
4,A27G C74U,3.31 nM
5,A27G U43C,4.45 nM
6,C74A,28.9 nM
7,A26C,4.53 nM
8,A26U,4.33 nM
9,A20G G44A,13 nM
10,G30A,4.37 nM
11,U31C U43C,1.5 nM
12,A75U,26.3 nM
13,A75G,9.8 nM
14,C82A,3.36 nM
15,C82G,10.1 nM
16,C5U,4.3 nM
17,C5A,8.09 nM
18,A62C,4 nM
19,C10U C29U,3.83 nM
20,A20U,≥ 125 nM
21,C13U,4.53 nM
22,C13A,14.6 nM
23,G25A G33A,11.9 nM
